From ChEMBL document CHEMBL2417369, “Synthesis and evaluation of heteroaryl substituted diazaspirocycles as scaffolds to probe the ATP-binding site of protein kinases” (Bioorg Med Chem, 2013) come the findings set out here.

Assay [1] deals with Tyrosine-protein kinase Fyn (Homo sapiens, UniProt P06241). Briefly: Inhibition of FYN (unknown origin) at 30 uM by microfluidic mobility shift assay relative to control. The gist of the method:
(§1)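 Single-point screen in a 24-enzyme kinase panel using a microfluidic assay. Each compound was tested at […] with ATP at roughly the Km for each enzyme. The pan-AGC inhibitor H-89 served as an internal control on every plate.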

Assay [2] has as its target Mitogen-activated protein kinase 14 (Homo sapiens) (UniProt Q16539). As to the kind of experiment: Inhibition of p38alpha (unknown origin) at 30 uM by microfluidic mobility shift assay relative to control. Put shortly:
as §1

Assay [3] concerns the target T1, MAP kinase-activated protein kinase 5 (Homo sapiens) (UniProt Q8IW41).
T1 sequence (whole entry): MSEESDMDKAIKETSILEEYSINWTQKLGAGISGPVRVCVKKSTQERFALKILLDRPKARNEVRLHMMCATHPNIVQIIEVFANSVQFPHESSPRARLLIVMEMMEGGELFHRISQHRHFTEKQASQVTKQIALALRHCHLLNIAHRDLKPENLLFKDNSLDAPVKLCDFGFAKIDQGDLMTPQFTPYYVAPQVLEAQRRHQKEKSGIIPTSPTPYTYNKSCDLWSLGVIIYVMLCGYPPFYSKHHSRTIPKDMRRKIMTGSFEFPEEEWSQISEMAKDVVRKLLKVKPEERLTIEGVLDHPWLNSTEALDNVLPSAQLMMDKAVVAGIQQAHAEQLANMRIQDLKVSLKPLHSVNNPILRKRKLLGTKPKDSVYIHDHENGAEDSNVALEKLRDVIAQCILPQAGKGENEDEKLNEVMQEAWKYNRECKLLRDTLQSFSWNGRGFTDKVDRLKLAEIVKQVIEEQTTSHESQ
Briefly: Inhibition of MAPKAPK5 (unknown origin) at 30 uM by microfluidic mobility shift assay relative to control. The gist of the method:
as §1

The target of assay [4] is MAP kinase-activated protein kinase 2 (Homo sapiens) (UniProt P49137). Briefly: Inhibition of MK2 (unknown origin) at 30 uM by microfluidic mobility shift assay relative to control. The gist of the method: as §1
MAP kinase-activated protein kinase 2 (Homo sapiens), sequence (P49137 whole entry, looked up): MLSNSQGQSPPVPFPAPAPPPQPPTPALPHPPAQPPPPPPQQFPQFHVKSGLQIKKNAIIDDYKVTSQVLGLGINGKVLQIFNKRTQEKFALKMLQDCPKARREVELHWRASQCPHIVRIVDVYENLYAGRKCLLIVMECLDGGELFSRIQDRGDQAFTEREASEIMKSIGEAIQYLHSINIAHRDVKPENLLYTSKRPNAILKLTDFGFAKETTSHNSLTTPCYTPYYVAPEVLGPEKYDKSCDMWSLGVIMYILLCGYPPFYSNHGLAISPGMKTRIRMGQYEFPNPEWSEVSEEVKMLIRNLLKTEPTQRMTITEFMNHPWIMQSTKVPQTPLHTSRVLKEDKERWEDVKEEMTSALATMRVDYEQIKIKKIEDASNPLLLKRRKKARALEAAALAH
Assay [5] deals with RAC-beta serine/threonine-protein kinase (Homo sapiens, UniProt P31751). As to the kind of experiment: Inhibition of AKT2 (unknown origin) at 30 uM by microfluidic mobility shift assay relative to control. Put shortly: as §1
RAC-beta serine/threonine-protein kinase, sequence (P31751 whole entry): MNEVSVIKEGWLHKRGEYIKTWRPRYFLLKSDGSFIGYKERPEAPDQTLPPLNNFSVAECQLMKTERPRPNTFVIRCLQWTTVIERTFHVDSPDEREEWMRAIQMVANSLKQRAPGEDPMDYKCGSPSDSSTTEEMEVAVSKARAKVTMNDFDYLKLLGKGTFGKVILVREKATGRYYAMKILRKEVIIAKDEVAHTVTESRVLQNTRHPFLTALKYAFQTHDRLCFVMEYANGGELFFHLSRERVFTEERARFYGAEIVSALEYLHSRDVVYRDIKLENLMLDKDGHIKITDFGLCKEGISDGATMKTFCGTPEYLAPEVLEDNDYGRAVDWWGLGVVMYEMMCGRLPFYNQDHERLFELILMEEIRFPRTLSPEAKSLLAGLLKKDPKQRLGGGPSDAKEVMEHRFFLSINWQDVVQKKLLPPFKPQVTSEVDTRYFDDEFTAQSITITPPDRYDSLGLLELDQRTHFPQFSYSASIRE
The species entered for assay [6] is Homo sapiens. Briefly: Inhibition of PKA (unknown origin) at 30 uM by microfluidic mobility shift assay relative to control. The gist of the method:
as §1

Assay [7] concerns the target Protein kinase C (PKC) (Homo sapiens) (UniProt O94806+P41743+P17252+P05129+Q05655+P05771+Q05513+Q02156+P24723+Q15139+Q04759). As to the kind of experiment: Inhibition of PKC (unknown origin) at 30 uM by microfluidic mobility shift assay relative to control. Put shortly: as §1
Assay [8] has as its target Tyrosine-protein kinase Lyn (Homo sapiens, UniProt P07948). Briefly: Inhibition of LYN (unknown origin) at 30 uM by microfluidic mobility shift assay relative to control. The gist of the method: as §1
Assay [9] has as its target T2, Serine/threonine-protein kinase Chk1 (Homo sapiens) (UniProt O14757).
T2 sequence (whole entry): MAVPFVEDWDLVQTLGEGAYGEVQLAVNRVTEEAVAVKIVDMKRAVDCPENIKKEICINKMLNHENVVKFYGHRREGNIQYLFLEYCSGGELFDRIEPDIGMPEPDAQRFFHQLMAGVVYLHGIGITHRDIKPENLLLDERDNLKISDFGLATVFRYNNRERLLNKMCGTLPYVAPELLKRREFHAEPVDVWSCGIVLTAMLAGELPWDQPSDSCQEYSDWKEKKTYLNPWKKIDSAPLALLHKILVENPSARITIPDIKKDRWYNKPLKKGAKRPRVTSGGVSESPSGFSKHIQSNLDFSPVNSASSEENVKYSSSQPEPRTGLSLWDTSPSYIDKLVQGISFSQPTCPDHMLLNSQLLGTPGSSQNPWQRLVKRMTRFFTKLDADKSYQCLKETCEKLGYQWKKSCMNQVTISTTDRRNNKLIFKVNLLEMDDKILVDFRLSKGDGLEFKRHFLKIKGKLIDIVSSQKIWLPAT
As to the kind of experiment: Inhibition of CHK1 (unknown origin) at 30 uM by microfluidic mobility shift assay relative to control. Put shortly:
as §1

Assay [10] concerns the target Glycogen synthase kinase-3 beta (Homo sapiens, UniProt P49841). As to the kind of experiment: Inhibition of GSK3beta (unknown origin) at 30 uM by microfluidic mobility shift assay relative to control. Put shortly: as §1
In assay [11] the target is Insulin receptor (Homo sapiens) (UniProt P06213). Briefly: Inhibition of INSR (unknown origin) at 30 uM by microfluidic mobility shift assay relative to control. The gist of the method: as §1
Insulin receptor (Homo sapiens), sequence (P06213 28-758 limits assumed): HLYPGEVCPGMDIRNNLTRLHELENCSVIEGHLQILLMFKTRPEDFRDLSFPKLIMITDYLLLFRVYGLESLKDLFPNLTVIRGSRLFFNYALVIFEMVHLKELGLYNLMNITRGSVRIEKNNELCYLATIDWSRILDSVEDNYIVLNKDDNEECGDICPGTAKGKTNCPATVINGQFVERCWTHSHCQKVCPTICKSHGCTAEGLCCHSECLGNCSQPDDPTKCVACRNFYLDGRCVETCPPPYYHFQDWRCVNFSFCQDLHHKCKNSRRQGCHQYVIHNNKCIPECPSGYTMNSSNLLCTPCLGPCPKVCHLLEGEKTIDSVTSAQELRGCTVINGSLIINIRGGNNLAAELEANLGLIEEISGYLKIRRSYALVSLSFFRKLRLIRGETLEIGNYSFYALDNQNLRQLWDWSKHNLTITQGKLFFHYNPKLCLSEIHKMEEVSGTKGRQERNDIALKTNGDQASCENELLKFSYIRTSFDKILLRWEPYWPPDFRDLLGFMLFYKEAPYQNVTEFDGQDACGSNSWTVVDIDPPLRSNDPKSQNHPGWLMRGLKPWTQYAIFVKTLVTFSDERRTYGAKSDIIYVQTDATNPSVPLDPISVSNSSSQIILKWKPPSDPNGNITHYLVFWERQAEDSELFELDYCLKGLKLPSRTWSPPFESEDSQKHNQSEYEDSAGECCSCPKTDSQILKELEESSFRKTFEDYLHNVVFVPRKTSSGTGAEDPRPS
Insulin receptor (Homo sapiens), sequence (P06213 763-1382 limits assumed): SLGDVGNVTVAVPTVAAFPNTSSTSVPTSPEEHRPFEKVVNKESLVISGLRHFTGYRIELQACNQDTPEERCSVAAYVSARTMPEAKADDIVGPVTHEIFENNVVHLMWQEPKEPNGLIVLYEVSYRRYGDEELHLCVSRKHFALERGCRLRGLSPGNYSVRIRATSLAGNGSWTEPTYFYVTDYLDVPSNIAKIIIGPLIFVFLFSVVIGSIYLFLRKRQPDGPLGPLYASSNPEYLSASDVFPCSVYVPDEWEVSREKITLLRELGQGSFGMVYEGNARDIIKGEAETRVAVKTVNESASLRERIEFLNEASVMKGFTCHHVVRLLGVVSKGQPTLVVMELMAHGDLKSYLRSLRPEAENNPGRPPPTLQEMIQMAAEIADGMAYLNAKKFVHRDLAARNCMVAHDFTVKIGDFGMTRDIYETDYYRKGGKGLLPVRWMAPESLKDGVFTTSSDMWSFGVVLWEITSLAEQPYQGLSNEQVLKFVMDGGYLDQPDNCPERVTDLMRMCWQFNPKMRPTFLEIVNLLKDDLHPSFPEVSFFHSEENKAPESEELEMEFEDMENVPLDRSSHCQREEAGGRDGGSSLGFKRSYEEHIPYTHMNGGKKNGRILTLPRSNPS
The target in assay [12] is T3, Serine/threonine-protein kinase D2 (Homo sapiens) (UniProt Q9BZL6).
T3 sequence (whole entry): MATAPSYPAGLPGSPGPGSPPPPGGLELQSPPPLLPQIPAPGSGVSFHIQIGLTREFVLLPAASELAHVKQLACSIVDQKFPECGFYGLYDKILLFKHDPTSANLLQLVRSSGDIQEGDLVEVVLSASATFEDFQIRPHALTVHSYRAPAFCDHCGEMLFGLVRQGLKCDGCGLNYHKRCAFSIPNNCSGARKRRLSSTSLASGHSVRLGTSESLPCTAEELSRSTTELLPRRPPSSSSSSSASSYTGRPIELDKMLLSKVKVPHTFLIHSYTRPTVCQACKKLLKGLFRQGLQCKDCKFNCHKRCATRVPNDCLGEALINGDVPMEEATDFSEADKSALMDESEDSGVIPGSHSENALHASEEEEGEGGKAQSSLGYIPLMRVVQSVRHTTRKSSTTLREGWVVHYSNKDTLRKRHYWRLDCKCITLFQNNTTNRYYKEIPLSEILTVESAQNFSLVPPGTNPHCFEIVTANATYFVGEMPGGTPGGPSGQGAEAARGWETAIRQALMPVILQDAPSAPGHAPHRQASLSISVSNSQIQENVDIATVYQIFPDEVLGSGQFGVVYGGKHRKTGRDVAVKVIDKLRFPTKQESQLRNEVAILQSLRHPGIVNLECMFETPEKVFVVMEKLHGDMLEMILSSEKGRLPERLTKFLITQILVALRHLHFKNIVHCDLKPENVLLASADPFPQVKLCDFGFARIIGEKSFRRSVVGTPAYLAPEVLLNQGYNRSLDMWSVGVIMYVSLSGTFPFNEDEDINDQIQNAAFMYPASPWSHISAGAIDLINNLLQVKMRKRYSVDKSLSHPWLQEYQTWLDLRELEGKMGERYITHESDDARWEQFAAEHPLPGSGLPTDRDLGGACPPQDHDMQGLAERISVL
Briefly: Inhibition of PKD2 (unknown origin) at 30 uM by microfluidic mobility shift assay relative to control. The gist of the method: as §1

Assay [13] has as its target Serine/threonine-protein kinase Chk2 (Homo sapiens, UniProt O96017). As to the kind of experiment: Inhibition of CHK2 (unknown origin) at 30 uM by microfluidic mobility shift assay relative to control. Put shortly:
as §1

In assay [14] the target is RAC-alpha serine/threonine-protein kinase (Homo sapiens, UniProt P31749). As to the kind of experiment: Inhibition of AKT1 (unknown origin) at 30 uM by microfluidic mobility shift assay relative to control. The gist of the method:
as §1

In assay [15] the target is Ribosomal protein S6 kinase alpha-5 (Homo sapiens, UniProt O75582). As to the kind of experiment: Inhibition of MSK1 (unknown origin) at 30 uM by microfluidic mobility shift assay relative to control. The gist of the method: as §1

Tyrosine-protein kinase Fyn, sequence (P06241 2-537 limits assumed): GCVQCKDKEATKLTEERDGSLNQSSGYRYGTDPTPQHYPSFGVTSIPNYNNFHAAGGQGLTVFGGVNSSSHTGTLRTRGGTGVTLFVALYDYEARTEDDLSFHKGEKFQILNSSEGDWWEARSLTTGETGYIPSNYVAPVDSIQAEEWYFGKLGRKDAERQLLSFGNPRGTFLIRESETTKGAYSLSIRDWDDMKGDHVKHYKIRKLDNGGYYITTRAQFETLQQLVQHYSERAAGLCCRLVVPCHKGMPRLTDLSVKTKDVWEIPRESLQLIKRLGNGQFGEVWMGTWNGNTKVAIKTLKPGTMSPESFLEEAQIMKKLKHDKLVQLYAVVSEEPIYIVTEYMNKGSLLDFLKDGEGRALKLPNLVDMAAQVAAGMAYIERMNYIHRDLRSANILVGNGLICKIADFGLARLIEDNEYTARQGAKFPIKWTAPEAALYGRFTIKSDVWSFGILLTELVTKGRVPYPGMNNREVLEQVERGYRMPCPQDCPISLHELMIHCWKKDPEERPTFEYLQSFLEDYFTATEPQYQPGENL
Glycogen synthase kinase-3 beta, sequence (P49841 whole entry, looked up): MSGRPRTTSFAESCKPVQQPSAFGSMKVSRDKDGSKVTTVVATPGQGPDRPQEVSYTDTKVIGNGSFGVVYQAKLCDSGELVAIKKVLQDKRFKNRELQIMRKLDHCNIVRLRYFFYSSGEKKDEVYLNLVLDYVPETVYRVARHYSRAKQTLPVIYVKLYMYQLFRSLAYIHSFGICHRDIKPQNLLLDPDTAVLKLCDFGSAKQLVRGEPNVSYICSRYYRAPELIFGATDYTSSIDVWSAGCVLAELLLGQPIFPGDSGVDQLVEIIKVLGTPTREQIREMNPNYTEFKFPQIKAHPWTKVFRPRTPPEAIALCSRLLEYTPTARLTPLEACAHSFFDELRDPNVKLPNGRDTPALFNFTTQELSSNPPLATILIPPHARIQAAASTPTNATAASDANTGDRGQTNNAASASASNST
RAC-alpha serine/threonine-protein kinase, sequence (P31749 whole entry): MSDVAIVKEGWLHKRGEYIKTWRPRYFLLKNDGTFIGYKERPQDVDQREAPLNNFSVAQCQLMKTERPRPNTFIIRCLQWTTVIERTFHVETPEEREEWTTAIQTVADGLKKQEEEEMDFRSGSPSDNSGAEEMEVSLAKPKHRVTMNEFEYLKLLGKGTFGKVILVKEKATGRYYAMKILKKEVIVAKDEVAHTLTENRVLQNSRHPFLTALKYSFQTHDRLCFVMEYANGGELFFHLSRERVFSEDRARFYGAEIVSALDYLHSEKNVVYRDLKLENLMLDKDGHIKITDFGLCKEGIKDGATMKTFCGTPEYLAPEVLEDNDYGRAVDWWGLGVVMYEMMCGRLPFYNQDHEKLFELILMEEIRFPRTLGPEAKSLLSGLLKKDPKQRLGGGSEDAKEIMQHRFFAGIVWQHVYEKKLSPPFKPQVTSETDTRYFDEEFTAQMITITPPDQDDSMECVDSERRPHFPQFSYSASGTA
Mitogen-activated protein kinase 14 (Homo sapiens), sequence (Q16539 whole entry): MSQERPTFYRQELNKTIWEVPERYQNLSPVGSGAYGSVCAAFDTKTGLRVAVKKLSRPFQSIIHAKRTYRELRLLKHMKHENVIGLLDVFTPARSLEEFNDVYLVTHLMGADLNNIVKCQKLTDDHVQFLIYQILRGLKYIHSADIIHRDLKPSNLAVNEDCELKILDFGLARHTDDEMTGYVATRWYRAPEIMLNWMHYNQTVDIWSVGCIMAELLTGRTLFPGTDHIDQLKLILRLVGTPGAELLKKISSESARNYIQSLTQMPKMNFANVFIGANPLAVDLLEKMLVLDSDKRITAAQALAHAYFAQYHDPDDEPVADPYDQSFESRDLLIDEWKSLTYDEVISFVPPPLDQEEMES
Serine/threonine-protein kinase Chk2, sequence (O96017 whole entry): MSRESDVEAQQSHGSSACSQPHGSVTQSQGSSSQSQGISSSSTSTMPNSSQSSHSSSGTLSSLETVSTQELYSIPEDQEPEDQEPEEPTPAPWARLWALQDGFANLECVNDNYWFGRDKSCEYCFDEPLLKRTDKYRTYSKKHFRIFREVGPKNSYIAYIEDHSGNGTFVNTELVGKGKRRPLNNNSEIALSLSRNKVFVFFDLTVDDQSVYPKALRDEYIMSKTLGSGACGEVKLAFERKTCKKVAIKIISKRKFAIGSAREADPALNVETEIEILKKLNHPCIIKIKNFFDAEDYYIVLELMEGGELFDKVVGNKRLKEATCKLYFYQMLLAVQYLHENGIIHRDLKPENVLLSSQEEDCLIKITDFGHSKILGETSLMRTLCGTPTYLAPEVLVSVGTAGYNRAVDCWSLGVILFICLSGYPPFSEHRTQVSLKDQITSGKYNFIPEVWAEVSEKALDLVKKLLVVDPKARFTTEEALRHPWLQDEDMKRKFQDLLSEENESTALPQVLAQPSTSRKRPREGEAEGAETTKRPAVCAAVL

On to `c1ccc(CC2CCNC3(CCN(c4ncnc5[nH]cnc45)CC3)C2)cc1` (racemic), for which the inhibition in assay [1] came out at 28%; in [2] it was 10%; in assay [3] it was 8%; in assay [4] it was 3%; in assay [5] it was 98%; in [6], 101%. Moreover, the inhibition in assay [7] was 0%; in assay [8] it was 53%; in assay [9], 84%; in assay [10], 21%; in [11] it was 0%; in assay [12], 84%. Also, the inhibition in [13] came out at 98%; in assay [14], 101%; in [15], 100%.
On to `OCC1CCC2(CCN(c3ncnc4[nH]cnc34)CC2)NC1` (racemic), for which the inhibition in assay [1] came out at 1%; in assay [2] it was 14%; in [3], 43%; in [4], 22%; in [5], 38%; in assay [6], 98%. Also, the inhibition amounted to 0% in assay [7]; 16% in assay [8]; 27% in assay [9]; 21% in assay [10]; 17% in assay [11]; 45% in assay [12]. Also, the inhibition in [13] is 56%; in assay [14], 80%; in assay [15], 88%.
In the case of `c1ccc(C2CCC3(CCN(c4ncnc5[nH]cnc45)CC3)NC2)cc1` (stereo not given), the inhibition was determined as 18% in [1]; 10% in assay [2]; 23% in assay [3]; 17% in assay [4]; 41% in assay [5]; 96% in assay [6]. Besides, the inhibition is 0% in assay [7]; 44% in [8]; 69% in [9]; 21% in assay [10]; 31% in assay [11]; 33% in assay [12]. The inhibition worked out at 44% in assay [13], 85% in assay [14] and 78% in assay [15].
Consider `c1nc(N2CCC3(CCCN3)CC2)c2nc[nH]c2n1`, for which the inhibition was 31% in [1]; 2% in assay [2]; 29% in assay [3]; 48% in assay [4]; 72% in assay [5]; 98% in assay [6]. Also, the inhibition in assay [7] was 0%; in assay [8] it was 20%; in [9], 85%; in [10], 19%; in assay [11] it was 2%; in assay [12] it was 82%. Further, the inhibition in [13] was 81%; in [14], 91%; in [15] it was 95%.
As for `c1nc(N2CCC3(CCCCN3)CC2)c2nc[nH]c2n1`, the inhibition in [1] was found to be 34%; in assay [2], 3%; in assay [3] it was 11%; in assay [4], 24%; in assay [5], 57%; in assay [6] it was 98%. For the same molecule, the inhibition was 0% in assay [7]; 52% in assay [8]; 85% in [9]; 28% in assay [10]; 4% in assay [11]; 42% in [12]. The inhibition worked out at 58% in [13], 87% in assay [14] and 88% in assay [15].
In the case of `O=S(=O)(c1cccc2cnccc12)N1CCCC2(CCNCC2)C1`, the inhibition in [1] was found to be 2%; in assay [2], 2%; in [3] it was 0%; in [4], 0%; in assay [5], 17%; in [6], 83%. Also, the inhibition in [7] was determined as 4%; in [8] it was 9%; in assay [9], 2%; in [10] it was 3%; in assay [11], 4%; in assay [12] it was 21%. The inhibition in [13] worked out at 13%; in [14] it was 24%; in assay [15], 39%.
As for `c1nc(N2CCCC3(CCNCC3)C2)c2nc[nH]c2n1`, the inhibition came to 33% in assay [1]; 2% in [2]; 3% in [3]; 19% in [4]; 26% in [5]; 98% in assay [6]. Moreover, the inhibition in assay [7] is 21%; in assay [8], 33%; in assay [9] it was 71%; in assay [10] it was 32%; in [11], 3%; in assay [12], 55%. The values for the inhibition in [13], in assay [14] and in assay [15] were 35%, 85% and 89%, respectively.
As to `OC1CCNC2(CCN(c3ncnc4[nH]cnc34)CC2)C1` (racemic), the inhibition was found to be 28% in assay [1]; 4% in [2]; 32% in assay [3]; 8% in assay [4]; 59% in assay [5]; 98% in [6]. The inhibition in [7] came out at 0%; in assay [8], 39%; in assay [9], 80%; in [10] it was 19%; in [11], 0%; in assay [12], 23%. Also, the values for the inhibition in assay [13], in assay [14] and in [15] were 44%, 94% and 93%, respectively.

As a reminder, the inhibition is the drop in the measured response relative to a control, in per cent.
